In publication PMC10468838 (ACS Omega, 2023):
Converted amounts (≈) assume the structure as drawn. Read-outs that look alike come from different tables or passages of the source.

Experiments:
[1] = tested on: MCF-7 breast cancer cells; test: MTT assay, MCF-7 cells; format: cell-based; settings: Homo sapiens, MCF7, 72 h, read-out: IC50 (μM) MCF-7
Method in brief: (§1)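 HT29, H1975, A549, MCF-7 and normal colon epithelial CCD841 cells were seeded at 5×10^5 cells/mL and grown 24 h. They were exposed to test compound at 0.5, 1.0, 2.0, 5.0 or 12.5 μM in DMEM for 24 h, then cultured a further 72 h. MTT (5 mg/mL solution) was added for 4 h at 37 °C and the formazan dissolved in DMSO. A490 was read. IC50 is given as mean ± s.d., n = 3.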

[2] = tested on: A549 lung cancer cells; test: MTT assay, A549 cells; format: cell-based; settings: Homo sapiens, A549, 72 h, read-out: IC50 (μM) A549
Method in brief: as §1

[3] = tested on: H1975 lung adenocarcinoma cells; test: MTT assay, H1975 cells; format: cell-based; settings: Homo sapiens, NCI-H1975, 72 h, read-out: IC50 (μM) H1975
Method in brief: as §1

[4] = tested on: HT29 colon cancer cells; test: MTT assay, HT29 cells; format: cell-based, human; settings: for IC50: read-out: IC50 (μM) HT29
Method in brief: as §1

[5] = tested on: HT29, H1975, A549 and MCF-7 cancer cells; test: MTT assay, summary over the four cancer cell lines; format: cell-based, human; settings: for IC50: Homo sapiens, read-out: IC50 against the four cancer cell lines
Method in brief: as §1

[6] = logP by UV method; format: physicochemical
[7] = tested on: HT29 cells; test: Apoptosis assay, annexin V-FITC/PI flow cytometry; format: cell-based, human
Method in brief: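 HT29 cells were seeded at 2×10^4 cells per well and left overnight. They were treated with test compound at 1.0 or 5.0 μM (parent reference 5.0 μM) for 24 h, then kept another 72 h. Cells were harvested, washed in PBS and stained with annexin V-FITC/PI. Early plus late apoptotic cells were counted by flow cytometry. Results are mean ± SD of three separate assays.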

[8] = tested on: H2AX in HT29 cells; test: Western blot, H2AX; format: cell-based, human; settings: Western blotting
Method in brief: (§2)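 HT29 cells were cultured for 4 h in medium containing test compound at 1.0 or 5.0 μM, with the parent reference at 5.0 μM. Lysis was in RIPA buffer with protease and phosphatase inhibitors, 30 min on ice. Protein was quantified by BCA, and equal amounts were run on SDS-PAGE and transferred to PVDF. Band levels were expressed relative to β-actin.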

[9] = tested on: ROS levels in HT29 cells; test: Intracellular ROS detection with DCFH-DA probe; format: cell-based, human; settings: 12 h, CO 5.0 μM, 8h 1.0 or 5.0 μM
Method in brief: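 HT29 cells (about 1×10^4 per well) were exposed to test compound at 1.0 or 5.0 μM for 12 h, with the parent reference at 5.0 μM. DCFH-DA (10 μM) was added for 30 min. DCF green fluorescence (λex 488 nm, λem 500–550 nm) was imaged by confocal microscopy. Results are mean ± SD of three separate assays.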

[10] = Water solubility by UV method; format: physicochemical; settings: thermodynamic from solid
Method in brief: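 For a UV calibration curve, absorbance was measured at five concentrations of each compound in methanol/water (1:1, v/v). Excess solid compound was left standing in water for 2 h, then filtered. Absorbance of the filtrate was read and converted to concentration using the curve, giving water solubility.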

[11] = tested on: Bcl-2 in HT29 cells; test: Western blot, Bcl-2; format: cell-based, human; settings: 1.0 and 5.0 μM, Western blotting
[12] = tested on: cleaved-caspase 3 in HT29 cells; test: Western blot, cleaved-caspase 3; format: cell-based, human; settings: 1.0 and 5.0 μM, Western blotting
Method in brief: as §2

[13] = tested on: MMP of HT29 cells; test: Mitochondrial membrane potential with JC-1 dye; format: cell-based, human; settings: 8h 5 μM
[14] = tested on: human normal colon epithelial cells (CCD841); test: MTT assay, normal CCD841 cells; format: cell-based
Method in brief: as §1

[15] = tested on: GSH level in HT29 cells; test: GSH level assay; format: cell-based, human; settings: 24 h, 1.0 or 5.0 μM, compared with CO
Method in brief: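 HT29 cells were exposed for 24 h to test compound at 1.0 or 5.0 μM, with the parent reference at 5.0 μM. Cells were harvested and counted. Glutathione was measured with a QuantiChrome glutathione assay kit. Results are mean ± SD, n = 3.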

[16] = tested on: GPX4 in HT29 cells; test: Western blot, GPX4; format: cell-based, human; settings: 1.0 or 5.0 μM, compared with CO
Method in brief: as §2

[17] = tested on: malondialdehyde (MDA) in HT29 cells; test: Lipid peroxidation; format: cell-based, human; settings: compared with CO
Method in brief: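 HT29 cells were pretreated with or without ferrostatin-1 (1.0 μM) for 4 h. They were then exposed to test compound at 1.0 or 5.0 μM, with the parent reference at 5.0 μM. Lipid peroxidation was quantified as malondialdehyde with an MDA assay kit. Results are mean ± SD, n = 3.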

IC50 [1]	IC50 [2]	IC50 [3]	IC50 ([4]; Homo sapiens, HT-29, 72 h)	logP [6]	solubility at 2 h [10]	Structure (SMILES)	also measured
5.9 ± 0.5 µM	3.5 ± 0.4 µM	–	–	–	–	NC1CCC(NC(=O)c2cc3c4ccccc4n4c(=O)ccc(n2)c34)CC1 (stereo not drawn) [8j, N-(4-Aminocyclohexyl)-6-oxo-6H-indolo[3,2,1-de][1,5]naphthyridine-2-carboxamide]	–
> 10 µM	> 10 µM	> 10 µM	> 10 µM	–	–	CN1CCN(C2CCN(c3ccc(NC(=O)c4cc5c6ccccc6n6c(=O)ccc(n4)c56)cc3)CC2)CC1 [8l, N-(4-(4-(4-Methylpiperazin-1-yl)piperidin-1-yl)phenyl)-6-oxo-6H-indolo[3,2,1-de][1,5]naphthyridine-2-carboxamide]	–
4.6 ± 0.5 µM	4.8 ± 0.4 µM	7.7 ± 0.8 µM	4.1 ± 0.3 µM	–	–	CN(C)CCCNC(=O)c1cc2c3ccccc3n3c(=O)ccc(n1)c23 [8c, N-(3-(Dimethylamino)propyl)-6-oxo-6H-indolo[3,2,1-de][1,5]naphthyridine-2-carboxamide]	–
8.9 ± 0.9 µM	7.6 ± 0.6 µM	10.7 ± 1.2 µM	8.6 ± 0.7 µM	1.87	16.1 ± 1 µg/mL (≈ 73.1 µM)	O=c1ccc2nccc3c4ccccc4n1c23 [CO, Canthin-6-one, reference compound]	IC50 [5]: 7.6 to 10.7 µM; percentage of apoptotic cells (early + late) ([7]; 5.0 μM): 22.68%; increase of H2AX expression ([8]; 5.0 μM): approximately 1.3 fold; intracellular ROS level (DCFH-DA fluorescence) [9]: weak fluorescence signal
–	–	–	–	–	–	COc1cccc2c1C(=O)c1c(O)c3c(c(O)c1C2=O)C[C@@](O)(C(=O)CO)C[C@@H]3O[C@H]1C[C@H](N)[C@H](O)[C@H](C)O1 [ADM, reference compound]	IC50 ([4]; HT29 cells, MTT, incubated for 72 h, mean ± s.d., n = 3): 2.6 ± 0.4 µM
3.8 ± 0.3 µM	–	5.5 ± 0.7 µM	4.3 ± 0.5 µM	–	–	CCN(CC)CCCC(C)NC(=O)c1cc2c3ccccc3n3c(=O)ccc(n1)c23 (stereo not drawn) [8k, N-(5-(Diethylamino)pentan-2-yl)-6-oxo-6H-indolo[3,2,1-de][1,5]naphthyridine-2-carboxamide]	–
–	4.2 ± 0.3 µM	–	2.6 ± 0.2 µM	–	–	O=C(NCCNCCO)c1cc2c3ccccc3n3c(=O)ccc(n1)c23 [8d, N-(2-((2-Hydroxyethyl)amino)ethyl)-6-oxo-6H-indolo[3,2,1-de][1,5] naphthyridine-2-carboxamide]	–
4.6 ± 0.5 µM	3.4 ± 0.3 µM	3 ± 0.4 µM	2.3 ± 0.3 µM	1.38	60.4 ± 5.4 µg/mL (≈ 168 µM)	CN1CCC(NC(=O)c2cc3c4ccccc4n4c(=O)ccc(n2)c34)CC1 [8i, N-(1-Methylpiperidin-4-yl)-6-oxo-6H-indolo[3,2,1-de][1,5]naphthyridine-2-carboxamide]	–
4.5 ± 0.6 µM	2.1 ± 0.3 µM	–	–	–	–	O=C(NCCN1CCCC1)c1cc2c3ccccc3n3c(=O)ccc(n1)c23 [8e, 6-Oxo-N-(2-(pyrrolidin-1-yl)ethyl)-6H-indolo[3,2,1-de][1,5]naphthyridine-2-carboxamide]	–
1.7 ± 0.2 µM	1.3 ± 0.1 µM	1.9 ± 0.3 µM	1 ± 0.1 µM	1.19	70.5 ± 3.6 µg/mL (≈ 181 µM)	CN1CCN(CCNC(=O)c2cc3c4ccccc4n4c(=O)ccc(n2)c34)CC1 [8h, N-(2-(4-Methylpiperazin-1-yl)ethyl)-6-oxo-6H-indolo[3,2,1-de][1,5] naphthyridine-2-carboxamide]	IC50 [5]: 1 to 1.9 µM; fold higher cytotoxicity than CO against the four cancer cells ([5]; vs CO, four cancer cell lines): 5–9 fold; percentage of apoptotic cells (early + late) ([7]; 1.0 μM): 31.55%; percentage of apoptotic cells (early + late) ([7]; 5.0 μM): 45.14%; fold lower IC50 than CO against HT29 cells ([4]; HT29 cells, vs CO): 8.6 fold; Bcl-2 expression [11]: reduced the expression of antiapoptotic Bcl-2 protein in a dose-dependent manner; cleaved-caspase 3 level [12]: remarkably led to cleavage of caspase-3; MMP (JC-1 red/green fluorescence) [13]: intracellular red fluorescence almost disappeared; increase of H2AX expression ([8]; 1.0 μM): 2.4 fold; increase of H2AX expression ([8]; 5.0 μM): 3.2 fold; IC50 ([14]; Homo sapiens, CCD-841, read-out: IC50 in normal cell line CCD841): 17.1 ± 2.5 µM; fold less cytotoxicity in CCD841 than in HT29 cells ([14]; IC50 CCD841 vs IC50 HT29): 17 fold; GSH level [15]: markedly reduced; intracellular ROS level (DCFH-DA fluorescence) [9]: Intense green fluorescence; GPX4 expression [16]: markedly reduced; level of malondialdehyde (MDA), lipid peroxidation [17]: increased the level of malondialdehyde
4.7 ± 0.4 µM	3.8 ± 0.5 µM	–	2.2 ± 0.3 µM	–	–	CCN(CC)CCNC(=O)c1cc2c3ccccc3n3c(=O)ccc(n1)c23 [8a, N-(2-(Diethylamino)ethyl)-6-oxo-6H-indolo[3,2,1-de][1,5]naphthyridine-2-carboxamide]	–
2.4 ± 0.2 µM	2 ± 0.1 µM	1.6 ± 0.1 µM	1.7 ± 0.3 µM	2.17	41.3 ± 4.5 µg/mL (≈ 110 µM)	O=C(NCCN1CCCCC1)c1cc2c3ccccc3n3c(=O)ccc(n1)c23 [8f, 6-Oxo-N-(2-(piperidin-1-yl)ethyl)-6H-indolo[3,2,1-de][1,5]naphthyridine-2-carboxamide]	–
3.8 ± 0.3 µM	3.2 ± 0.2 µM	7.5 ± 0.6 µM	2.9 ± 0.4 µM	–	–	CN(C)CCNC(=O)c1cc2c3ccccc3n3c(=O)ccc(n1)c23 [8b, N-(2-(Dimethylamino)ethyl)-6-oxo-6H-indolo[3,2,1-de][1,5]naphthyridine-2-carboxamide]	–
